Measured values: ChEMBL document CHEMBL2346499, “Small molecule modulators of Wnt/β-catenin signaling” (Bioorg Med Chem Lett, 2013)
Active and inactive are the calls of the source. No cut-off for these calls is given here.

What was measured:
[1] = molecular target: Frizzled-1 (Homo sapiens) (UniProt Q9UP38); test: Induction of internalization of Frizzled1-GFP (unknown origin) expressed in human U2OS cells at 12.5 uM after 6 hrs by confocal microscopy; assay type: cell-based
[2] = Induction of Wnt3A/beta-catenin signaling in HEK293 cells after 8 hrs by TOPflash reporter assay; assay type: cell-based; details: Homo sapiens
How it was run: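 HEK293 cells carrying TOPflash reporter, treated with or without Wnt3A conditioned medium (5% as reference sample) plus compound at the indicated concentrations for 8 hrs; luciferase read as relative luciferase units; significance versus Wnt3A-only sample by t test.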

Chain of Frizzled-1 (Homo sapiens) (Q9UP38 70-647 limits assumed): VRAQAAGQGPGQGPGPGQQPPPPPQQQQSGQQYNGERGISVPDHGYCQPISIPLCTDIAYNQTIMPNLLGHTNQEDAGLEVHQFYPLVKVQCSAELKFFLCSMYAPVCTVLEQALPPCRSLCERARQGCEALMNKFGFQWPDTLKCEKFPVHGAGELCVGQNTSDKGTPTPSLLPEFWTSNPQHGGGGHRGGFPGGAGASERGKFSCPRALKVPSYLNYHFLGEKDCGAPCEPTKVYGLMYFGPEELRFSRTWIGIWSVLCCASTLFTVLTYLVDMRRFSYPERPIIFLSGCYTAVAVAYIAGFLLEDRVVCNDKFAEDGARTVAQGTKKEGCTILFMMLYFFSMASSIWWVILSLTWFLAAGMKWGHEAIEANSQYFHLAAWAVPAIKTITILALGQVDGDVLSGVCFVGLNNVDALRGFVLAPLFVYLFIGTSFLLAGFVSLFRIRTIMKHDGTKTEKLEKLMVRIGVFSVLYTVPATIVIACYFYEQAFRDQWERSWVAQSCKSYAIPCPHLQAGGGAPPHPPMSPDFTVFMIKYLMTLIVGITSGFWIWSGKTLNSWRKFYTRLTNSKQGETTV

SMILES | Activity [1] | Activity [2]
COc1ccc(Cl)cc1C(=O)Nc1ccc([N+](=O)[O-])cc1Cl | inactive | –
O=C(Nc1ccc(Oc2ccc(Cl)cc2)c(Cl)c1)c1cc(I)cc(I)c1O | inactive | –
O=C(Nc1ccc([N+](=O)[O-])cc1Cl)c1cc(Cl)ccc1O [NICLOSAMIDE] | Active | –
O=C(Nc1ccc([N+](=O)[O-])cc1Cl)c1ccccc1O | Active | –
O=C(Nc1ccc([N+](=O)[O-])cc1Cl)c1cc(Br)ccc1O | Active | –
[N-]=[N+]=Nc1ccc(NC(=O)c2cc(Cl)ccc2O)c(Cl)c1 | Active | –
Nc1ccc(NC(=O)c2cc(Cl)ccc2O)c(Cl)c1 | inactive | –
[N-]=[N+]=NCCOCCOCCOc1cc([N+](=O)[O-])ccc1NC(=O)c1cc(Cl)ccc1O | Active | –
O=C(Nc1cc(Cl)cc(Cl)c1O)c1c(O)c(Cl)cc(Cl)c1Cl | inactive | –
O=C(Nc1ccc(Br)cc1)c1cc(Br)cc(Br)c1O | inactive | –
COc1cc([N+](=O)[O-])ccc1NC(=O)c1cc(Cl)ccc1O | Active | –
O=C(Nc1ccccc1[N+](=O)[O-])c1cc(Cl)ccc1O | inactive | –
O=C(Nc1ccc([N+](=O)[O-])cc1)c1cc(Br)ccc1O | Active | –
Cc1cc(C(C#N)c2ccc(Cl)cc2)c(Cl)cc1NC(=O)c1cc(I)cc(I)c1O (stereo not given) | inactive | –
O=C(Nc1ccc([N+](=O)[O-])cc1Cl)c1cccc(Cl)c1 | inactive | –
O=C(Nc1ccc([N+](=O)[O-])cc1Br)c1ccccc1O | Active | –
O=C(Nc1ccc(NS(=O)(=O)c2ccc(Cl)cc2)cc1Cl)c1cc(Cl)ccc1O | inactive | Dose-dependent effect
O=C(Nc1ccc([N+](=O)[O-])cc1)c1cc(Cl)ccc1O | Active | –
O=C(Nc1cccc([N+](=O)[O-])c1)c1cc(Cl)ccc1O | inactive | –
